Laboratory results from ChEMBL document CHEMBL4004835, “Discovery of Novel Disruptor of Silencing Telomeric 1-Like (DOT1L) Inhibitors using a Target-Specific Scoring Function for the (S)-Adenosyl-l-methionine (SAM)-Dependent Methyltransferase Family” (J Med Chem, 2017).
Calls of active or inactive are those of the source. The calls are words filed in the database; no cut-off is given here.

How the values were obtained:
[1] = target: T1, Histone-lysine N-methyltransferase, H3 lysine-79 specific (Homo sapiens, UniProt Q8TEK3); experiment: Inhibition of N-terminal 6His-tagged human DOT1L (1 to 416 residues) expressed in Escherichia coli BL21(DE3) at 50 uM using histone H3 as substrate preincubated for 15 mins followed by SAM addition measured after 60 mins by AlphaLISA assay
Method in brief: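 DOT1L (80 nM final) preincubated with compound 15 min at 25 °C; SAM 1 mM and oligonucleosomes 0.25 ng/μL added in 50 mM Tris-HCl pH 8.0, 150 mM NaCl, 3 mM MgCl2, 0.1% BSA, 60 min at 25 °C; stopped with high-salt buffer; H3K79me2 detected with anti-H3 acceptor beads, biotinylated antibody, then streptavidin donor beads.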
Target sequence in this assay (Q8TEK3 whole entry, looked up, the tested form may be a part): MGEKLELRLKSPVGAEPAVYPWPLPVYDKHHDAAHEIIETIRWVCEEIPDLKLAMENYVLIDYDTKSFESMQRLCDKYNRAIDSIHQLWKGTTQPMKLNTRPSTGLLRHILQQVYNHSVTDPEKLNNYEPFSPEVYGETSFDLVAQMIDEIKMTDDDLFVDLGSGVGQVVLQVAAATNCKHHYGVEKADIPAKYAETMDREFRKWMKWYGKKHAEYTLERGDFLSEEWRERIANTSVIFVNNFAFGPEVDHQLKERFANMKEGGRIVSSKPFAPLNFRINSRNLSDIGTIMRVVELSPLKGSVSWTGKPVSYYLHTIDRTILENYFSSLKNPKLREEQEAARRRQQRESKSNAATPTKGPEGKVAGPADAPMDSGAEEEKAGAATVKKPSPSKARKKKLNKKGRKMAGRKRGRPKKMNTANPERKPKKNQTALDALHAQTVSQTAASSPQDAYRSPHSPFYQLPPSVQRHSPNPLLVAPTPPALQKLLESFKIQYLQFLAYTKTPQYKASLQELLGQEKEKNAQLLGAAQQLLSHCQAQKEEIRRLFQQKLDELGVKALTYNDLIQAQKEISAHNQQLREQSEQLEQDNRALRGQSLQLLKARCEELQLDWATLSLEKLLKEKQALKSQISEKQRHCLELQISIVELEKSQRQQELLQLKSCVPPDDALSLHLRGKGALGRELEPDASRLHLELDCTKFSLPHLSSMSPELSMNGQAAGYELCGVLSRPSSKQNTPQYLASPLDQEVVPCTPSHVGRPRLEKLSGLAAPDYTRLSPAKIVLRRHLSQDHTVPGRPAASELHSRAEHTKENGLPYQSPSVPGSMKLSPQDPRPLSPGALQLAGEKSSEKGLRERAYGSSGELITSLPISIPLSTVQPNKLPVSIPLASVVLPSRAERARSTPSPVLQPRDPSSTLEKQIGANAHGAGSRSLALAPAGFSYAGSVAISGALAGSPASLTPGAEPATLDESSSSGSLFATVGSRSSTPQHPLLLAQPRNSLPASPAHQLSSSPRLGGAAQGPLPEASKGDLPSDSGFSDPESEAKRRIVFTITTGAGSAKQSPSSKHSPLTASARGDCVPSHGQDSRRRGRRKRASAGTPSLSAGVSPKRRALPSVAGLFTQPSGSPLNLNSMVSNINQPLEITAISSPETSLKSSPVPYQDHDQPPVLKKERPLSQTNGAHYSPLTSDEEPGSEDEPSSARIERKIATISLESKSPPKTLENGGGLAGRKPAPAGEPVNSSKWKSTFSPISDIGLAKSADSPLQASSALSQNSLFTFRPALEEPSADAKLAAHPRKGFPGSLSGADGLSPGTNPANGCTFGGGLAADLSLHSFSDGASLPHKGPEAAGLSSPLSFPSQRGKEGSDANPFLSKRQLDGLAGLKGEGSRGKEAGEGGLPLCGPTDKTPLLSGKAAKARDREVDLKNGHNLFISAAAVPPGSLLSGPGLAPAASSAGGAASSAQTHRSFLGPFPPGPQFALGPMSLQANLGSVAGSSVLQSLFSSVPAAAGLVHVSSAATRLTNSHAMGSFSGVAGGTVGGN

[2] = target: T1, Histone-lysine N-methyltransferase, H3 lysine-79 specific; experiment: Inhibition of N-terminal 6His-tagged human DOT1L (1 to 416 residues) expressed in Escherichia coli BL21(DE3) at 50 and 100 uM preincubated for 15 mins followed by [3H]-SAM addition measured after 120 mins by radioactive methylation assay
Method in brief: (§1)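 DOT1L and compound preincubated 15 min at room temperature; oligonucleosome and 3H-SAM added; reaction 120 min at room temperature, stopped with cold SAM; transferred to 0.5% PEI-pretreated filter plate, washed 3× with water, read by liquid scintillation counting.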
Target sequence in this assay (Q8TEK3 whole entry, looked up, the tested form may be a part): as above

[3] = target: T1, Histone-lysine N-methyltransferase, H3 lysine-79 specific; experiment: Inhibition of N-terminal 6His-tagged human DOT1L (1 to 416 residues) expressed in Escherichia coli BL21(DE3) at preincubated for 15 mins followed by [3H]-SAM addition measured after 120 mins by radioactive methylation assay; method in brief: as §1
Target sequence in this assay (Q8TEK3 whole entry, the tested form may be a part): as the sequence (Q8TEK3 whole entry, looked up, the tested form may be a part) above

[4] = target: Protein arginine N-methyltransferase 5 (Homo sapiens) (UniProt O14744); experiment: Inhibition of PRMT5 (unknown origin) at 50 and 100 uM preincubated for 15 mins followed by substrate and [3H]-SAM addition for 60 mins measured after further 60 mins flashplate assay
Method in brief: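 In modified Tris buffer, enzyme preincubated 15 min at room temperature; substrate and [3H]SAM added for 60 min at room temperature; stopped with cold SAM; transferred to a Flashplate for 60 min, washed 3× with water plus 0.1% Tween-20, read by MicroBeta.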

[5] = target: Protein arginine N-methyltransferase 1 (Homo sapiens) (UniProt Q99873); experiment: Inhibition of PRMT1 (unknown origin) preincubated for 15 mins followed by biotinylated H3R2 substrate/[…]SAM addition for 60 mins measured after further 60 mins by AlphaLISA assay
Method in brief: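 Enzyme incubated 15 min at room temperature; biotinylated H3R2 peptide (50 nM final) and SAM (300 nM final) added; at 60 min acceptor beads (10 μg/mL final) stop the reaction; after 60 min, donor beads (10 μg/mL final) added, 30 min at room temperature in low light; alpha signal read.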

HL-60 = experiment: Cytotoxicity against human HL60 cells assessed as reduction in cell viability after 72 hrs by alamar blue assay; assay type: functional, cell-based; details: HL-60, 72 h
Method in brief: (§2)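 Cells cultured in RPMI 1640 with 10% FBS and 1% penicillin/streptomycin, treated with a range of concentrations or equal DMSO, 37 °C, 5% CO2, 72 h. Viability read by alamar blue (ex 544/em 590 nm); percent proliferation and IC50 curve fitted.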

K562 = experiment: Cytotoxicity against human K562 cells assessed as reduction in cell viability after 72 hrs by alamar blue assay; assay type: functional, cell-based; details: K562, 72 h; method in brief: as §2
MV4-11 [6] = experiment: Induction of cell cycle arrest in human MV4-11 cells assessed as accumulation at G2 phase at 6.25 uM after 48 hrs by propidium iodide/RNase-staining based flow cytometric analysis (reference value: 7.44 %); assay type: functional
Method in brief: (§3)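 MV4-11 cells (2 × 10^6) seeded in 12-well dishes, treated with different concentrations for 48 h, processed with a PI/RNase staining kit and analysed for cell-cycle distribution by FACSCalibur flow cytometry.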

MV4-11 [7] = experiment: Induction of cell cycle arrest in human MV4-11 cells assessed as accumulation at S phase at 6.25 uM after 48 hrs by propidium iodide/RNase-staining based flow cytometric analysis (reference value: 24.40 %); assay type: functional; method in brief: as §3
MV4-11 [8] = experiment: Induction of cell cycle arrest in human MV4-11 cells assessed as accumulation at G2 phase at 12.5 uM after 48 hrs by propidium iodide/RNase-staining based flow cytometric analysis (reference value: 7.44 %); assay type: functional; method in brief: as §3
MV4-11 [9] = experiment: Induction of cell cycle arrest in human MV4-11 cells assessed as accumulation at G1 phase at 25 uM after 48 hrs by propidium iodide/RNase-staining based flow cytometric analysis (reference value: 68.16 %); assay type: functional; method in brief: as §3
MV4-11 [10] = experiment: Induction of cell cycle arrest in human MV4-11 cells assessed as accumulation at S phase at 25 uM after 48 hrs by propidium iodide/RNase-staining based flow cytometric analysis (reference value: 24.40 %); assay type: functional; method in brief: as §3
MV4-11 [11] = experiment: Induction of cell cycle arrest in human MV4-11 cells assessed as accumulation at G1 phase at 50 uM after 48 hrs by propidium iodide/RNase-staining based flow cytometric analysis (reference value: 68.16 %); assay type: functional; method in brief: as §3
MV4-11 [12] = experiment: Induction of cell cycle arrest in human MV4-11 cells assessed as accumulation at S phase at 50 uM after 48 hrs by propidium iodide/RNase-staining based flow cytometric analysis (reference value: 24.40 %); assay type: functional; method in brief: as §3
MV4-11 [13] = experiment: Induction of apoptosis in human MV4-11 cells assessed as late apoptotic cells at 6.25 uM after 72 hrs by annexin V/FITC and propidium iodide staining-based flow cytometric analysis (reference value: 4.02 %); assay type: functional
MV4-11 [14] = experiment: Induction of apoptosis in human MV4-11 cells assessed as necrotic cells at 6.25 uM after 72 hrs by annexin V/FITC and propidium iodide staining-based flow cytometric analysis (reference value: 0.04 %); assay type: functional
MV4-11 [15] = experiment: Induction of apoptosis in human MV4-11 cells assessed as viable cells at 12.5 uM after 72 hrs by annexin V/FITC and propidium iodide staining-based flow cytometric analysis (reference value: 90.3 %); assay type: functional; details: MV4-11, 72 h, read-out: Activity
MV4-11 [16] = experiment: Induction of apoptosis in human MV4-11 cells assessed as late apoptotic cells at 12.5 uM after 72 hrs by annexin V/FITC and propidium iodide staining-based flow cytometric analysis (reference value: 4.02 %); assay type: functional
MV4-11 [17] = experiment: Induction of apoptosis in human MV4-11 cells assessed as late apoptotic cells at 25 uM after 72 hrs by annexin V/FITC and propidium iodide staining-based flow cytometric analysis (reference value: 4.02 %); assay type: functional
MV4-11 [18] = experiment: Induction of apoptosis in human MV4-11 cells assessed as viable cells at 50 uM after 72 hrs by annexin V/FITC and propidium iodide staining-based flow cytometric analysis (reference value: 90.3 %); assay type: functional; details: MV4-11, 72 h, read-out: Activity
MV4-11 [19] = experiment: Induction of apoptosis in human MV4-11 cells assessed as early apoptotic cells at 50 uM after 72 hrs by annexin V/FITC and propidium iodide staining-based flow cytometric analysis (reference value: 5.66 %); assay type: functional
MV4-11 [20] = experiment: Induction of apoptosis in human MV4-11 cells assessed as late apoptotic cells at 50 uM after 72 hrs by annexin V/FITC and propidium iodide staining-based flow cytometric analysis (reference value: 4.02 %); assay type: functional
MV4-11 [21] = experiment: Induction of apoptosis in human MV4-11 cells assessed as necrotic cells at 50 uM after 72 hrs by annexin V/FITC and propidium iodide staining-based flow cytometric analysis (reference value: 0.04 %); assay type: functional

Sequence of Protein arginine N-methyltransferase 1 (Homo sapiens) (Q99873 whole entry, looked up): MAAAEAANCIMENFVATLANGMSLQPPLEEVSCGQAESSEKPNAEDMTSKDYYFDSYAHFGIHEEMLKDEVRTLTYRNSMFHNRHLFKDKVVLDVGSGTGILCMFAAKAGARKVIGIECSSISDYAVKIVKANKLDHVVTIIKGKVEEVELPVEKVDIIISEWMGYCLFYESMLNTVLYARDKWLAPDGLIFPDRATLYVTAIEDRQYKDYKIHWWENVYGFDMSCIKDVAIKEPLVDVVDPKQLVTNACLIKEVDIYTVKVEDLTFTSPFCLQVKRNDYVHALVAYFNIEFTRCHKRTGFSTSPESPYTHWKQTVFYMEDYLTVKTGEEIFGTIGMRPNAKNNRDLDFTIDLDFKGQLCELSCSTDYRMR
Sequence of Protein arginine N-methyltransferase 5 (Homo sapiens) (O14744 whole entry): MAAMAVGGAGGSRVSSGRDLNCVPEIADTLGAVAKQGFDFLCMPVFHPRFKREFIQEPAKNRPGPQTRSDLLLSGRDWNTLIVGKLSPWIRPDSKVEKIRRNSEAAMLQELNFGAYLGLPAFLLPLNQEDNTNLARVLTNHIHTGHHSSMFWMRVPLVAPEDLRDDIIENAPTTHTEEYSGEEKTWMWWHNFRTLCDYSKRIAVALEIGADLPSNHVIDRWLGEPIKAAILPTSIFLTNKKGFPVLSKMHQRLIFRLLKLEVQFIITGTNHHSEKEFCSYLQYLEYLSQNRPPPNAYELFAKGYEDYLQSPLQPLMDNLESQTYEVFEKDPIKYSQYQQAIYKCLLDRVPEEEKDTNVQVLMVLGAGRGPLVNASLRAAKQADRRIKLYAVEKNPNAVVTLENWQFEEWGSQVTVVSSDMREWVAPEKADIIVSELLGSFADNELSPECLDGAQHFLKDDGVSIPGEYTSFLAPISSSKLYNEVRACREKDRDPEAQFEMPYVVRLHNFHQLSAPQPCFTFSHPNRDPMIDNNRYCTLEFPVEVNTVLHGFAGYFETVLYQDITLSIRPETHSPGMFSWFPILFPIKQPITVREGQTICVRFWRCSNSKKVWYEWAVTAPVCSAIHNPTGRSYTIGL

Question: For `Fc1cccc(-c2nn3c(Cn4nnc5ccccc54)nnc3s2)c1`, which inhibition [1] is on record?
Answer: > 40%

Question: What about the inhibition [2] of the same compound?
Answer: Active

Question: And the IC50 [3]?
Answer: 8.29 µM

Question: And the inhibition [4]?
Answer: < 40%

Question: What about the inhibition [5] of the same compound?
Answer: < 40%

Question: And the IC50 (HL-60)?
Answer: > 200 µM

Question: What about the IC50 (K562) of the same compound?
Answer: > 200 µM

Question: And the Activity (MV4-11 [6])?
Answer: 5.8%

Question: And the Activity (MV4-11 [7])?
Answer: 26.56%

Question: What about the Activity (MV4-11 [8]) of the same compound?
Answer: 4.35%

Question: What about the Activity (MV4-11 [9]) of the same compound?
Answer: 83.18%

Question: And the Activity (MV4-11 [10])?
Answer: 15.82%

Question: And the Activity (MV4-11 [11])?
Answer: 82.24%

Question: And the Activity (MV4-11 [12])?
Answer: 17.76%

Question: What about the Activity (MV4-11 [13]) of the same compound?
Answer: 25%

Question: What about the Activity (MV4-11 [14]) of the same compound?
Answer: 1.37%

Question: And the viability at 12.5 µM (MV4-11 [15])?
Answer: 10.6%

Question: What about the Activity (MV4-11 [16]) of the same compound?
Answer: 35.5%

Question: And the Activity (MV4-11 [17])?
Answer: 33.5%

Question: What about the viability at 50 µM (MV4-11 [18]) of the same compound?
Answer: 3.75%

Question: And the Activity (MV4-11 [19])?
Answer: 55.2%

Question: And the Activity (MV4-11 [20])?
Answer: 40.8%

Question: What about the Activity (MV4-11 [21]) of the same compound?
Answer: 0.28%
